Data from ChEMBL document CHEMBL3758117, “Discovery of indeno[1,2-b]quinoxaline derivatives as potential anticancer agents” (Eur J Med Chem, 2016).
The source made the active and inactive calls. No cut-off for these calls is given here.

Tests used:
[1] = tested on: Escherichia coli; test: Binding affinity to Escherichia coli negative supercoiled pBR322 DNA at 10 uM after 12 hrs by ethidium bromide staining based agarose gel electrophoresis
Procedure, shortened: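 Negatively supercoiled pBR322 (400 ng) in TE buffer pH 8.0 was incubated with compound at 10 μM for 12 h at room temperature. Loading buffer with sarkosyl was added. Samples were run on 1% agarose at 6 V/cm for 2.5 h in TAE pH 8.5, stained with ethidium bromide and photographed under UV.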

[2] = tested on: MDA-MB-231; test: Antiproliferative activity against human MDA-MB-231 cells after 72 hrs by XTT assay; assay type: functional, cell-based; details: MDA-MB-231, 72 h
Procedure, shortened: (§1)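 Cells kept as monolayers in DMEM with 10% FBS, penicillin, streptomycin and amphotericin at 37°C, 5% CO2. Seeded at 5 x 10³ cells/well and exposed to compound for 72 h in medium with 10% FBS. XTT plus electron-coupling reagent added, 4 h at 37°C, absorbance read at 492 nm. Percent of control growth uses mean absorbance (n = 3). The 50% value is taken from the linear portion of the curve.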

[3] = Antiproliferative activity against human H1299 cells after 72 hrs by XTT assay; assay type: functional, cell-based; details: NCI-H1299, 72 h; procedure, shortened: as §1
[4] = Antiproliferative activity against human PC3 cells after 72 hrs by XTT assay; assay type: functional, cell-based; details: PC-3, 72 h; procedure, shortened: as §1
[5] = Antiproliferative activity against human HuH7 cells after 72 hrs by XTT assay; assay type: functional, cell-based; details: Huh-7, 72 h; procedure, shortened: as §1
[6] = tested on: MRC5; test: Antiproliferative activity against human MRC5 cells after 72 hrs by XTT assay; assay type: cell-based; details: MRC5, 72 h; procedure, shortened: as §1
[7] = tested on: MRC5; test: Selectivity index, ratio of IC50 for human MRC5 cells to IC50 for human MDA-MB-231 cells; assay type: functional
[8] = Selectivity index, ratio of IC50 for human MRC5 cells to IC50 for human H1299 cells; assay type: functional
[9] = tested on: MRC5; test: Selectivity index, ratio of IC50 for human MRC5 cells to IC50 for human PC3 cells; assay type: functional
[10] = tested on: Huh-7; test: Selectivity index, ratio of IC50 for human MRC5 cells to IC50 for human HuH7 cells; assay type: functional
[11] = target: T1, DNA topoisomerase 1 (Homo sapiens) (UniProt P11387); test: Inhibition of human DNA topoisomerase 1-mediated relaxation of supercoiled pBR322 DNA at 100 uM after 30 mins by ethidium bromide staining based agarose gel electrophoresis
T1 sequence (whole entry): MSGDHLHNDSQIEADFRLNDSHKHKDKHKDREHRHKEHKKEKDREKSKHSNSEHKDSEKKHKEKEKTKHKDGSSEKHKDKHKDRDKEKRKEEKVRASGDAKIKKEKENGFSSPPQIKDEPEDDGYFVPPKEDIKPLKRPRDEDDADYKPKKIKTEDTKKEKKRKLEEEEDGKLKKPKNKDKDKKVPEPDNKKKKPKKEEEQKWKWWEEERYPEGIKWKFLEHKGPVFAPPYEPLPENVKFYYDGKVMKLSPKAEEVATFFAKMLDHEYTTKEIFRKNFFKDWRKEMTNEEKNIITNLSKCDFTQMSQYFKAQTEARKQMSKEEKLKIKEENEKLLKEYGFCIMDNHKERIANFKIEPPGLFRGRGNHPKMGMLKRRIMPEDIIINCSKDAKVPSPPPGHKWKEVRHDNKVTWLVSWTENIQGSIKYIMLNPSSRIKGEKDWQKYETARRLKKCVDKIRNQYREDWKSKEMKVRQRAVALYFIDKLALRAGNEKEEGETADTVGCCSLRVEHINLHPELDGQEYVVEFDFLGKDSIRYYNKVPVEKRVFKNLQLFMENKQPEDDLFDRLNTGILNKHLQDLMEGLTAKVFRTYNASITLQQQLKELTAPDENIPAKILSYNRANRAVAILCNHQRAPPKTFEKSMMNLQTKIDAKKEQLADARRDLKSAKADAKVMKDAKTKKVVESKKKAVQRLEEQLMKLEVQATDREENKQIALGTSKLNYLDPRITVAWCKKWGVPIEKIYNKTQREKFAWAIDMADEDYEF
Procedure, shortened: (§2)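 Human topo I or topo II (2 units) was reacted with 0.2 μg supercoiled pBR322 in 20 μl Tris-HCl pH 7.5 containing KCl, DTT, EDTA, MgCl2 and BSA, with DMSO held at 0.5%, for 30 min at 37°C. The reaction was stopped with SDS. Samples were run on 1% agarose in Tris-acetate/EDTA at 1.5 V/cm for 2-3 h and stained with ethidium bromide. Relaxation was quantified by densitometry of the supercoiled band area.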

[12] = target: DNA topoisomerase 2-alpha (Homo sapiens) (UniProt P11388); test: Inhibition of human DNA topoisomerase 2-mediated relaxation of supercoiled pBR322 DNA at 100 uM after 30 mins by ethidium bromide staining based agarose gel electrophoresis; procedure, shortened: as §2
[13] = target: T1, DNA topoisomerase 1 (Homo sapiens); test: Inhibition of human DNA topoisomerase 1-mediated relaxation of supercoiled pBR322 DNA at 10 uM after 30 mins by ethidium bromide staining based agarose gel electrophoresis; procedure, shortened: as §2
[14] = target: DNA topoisomerase 2-alpha (Homo sapiens) (UniProt P11388); test: Inhibition of human DNA topoisomerase 2-mediated relaxation of supercoiled pBR322 DNA at 10 uM after 30 mins by ethidium bromide staining based agarose gel electrophoresis; procedure, shortened: as §2

DNA topoisomerase 2-alpha (Homo sapiens), sequence (P11388 whole entry): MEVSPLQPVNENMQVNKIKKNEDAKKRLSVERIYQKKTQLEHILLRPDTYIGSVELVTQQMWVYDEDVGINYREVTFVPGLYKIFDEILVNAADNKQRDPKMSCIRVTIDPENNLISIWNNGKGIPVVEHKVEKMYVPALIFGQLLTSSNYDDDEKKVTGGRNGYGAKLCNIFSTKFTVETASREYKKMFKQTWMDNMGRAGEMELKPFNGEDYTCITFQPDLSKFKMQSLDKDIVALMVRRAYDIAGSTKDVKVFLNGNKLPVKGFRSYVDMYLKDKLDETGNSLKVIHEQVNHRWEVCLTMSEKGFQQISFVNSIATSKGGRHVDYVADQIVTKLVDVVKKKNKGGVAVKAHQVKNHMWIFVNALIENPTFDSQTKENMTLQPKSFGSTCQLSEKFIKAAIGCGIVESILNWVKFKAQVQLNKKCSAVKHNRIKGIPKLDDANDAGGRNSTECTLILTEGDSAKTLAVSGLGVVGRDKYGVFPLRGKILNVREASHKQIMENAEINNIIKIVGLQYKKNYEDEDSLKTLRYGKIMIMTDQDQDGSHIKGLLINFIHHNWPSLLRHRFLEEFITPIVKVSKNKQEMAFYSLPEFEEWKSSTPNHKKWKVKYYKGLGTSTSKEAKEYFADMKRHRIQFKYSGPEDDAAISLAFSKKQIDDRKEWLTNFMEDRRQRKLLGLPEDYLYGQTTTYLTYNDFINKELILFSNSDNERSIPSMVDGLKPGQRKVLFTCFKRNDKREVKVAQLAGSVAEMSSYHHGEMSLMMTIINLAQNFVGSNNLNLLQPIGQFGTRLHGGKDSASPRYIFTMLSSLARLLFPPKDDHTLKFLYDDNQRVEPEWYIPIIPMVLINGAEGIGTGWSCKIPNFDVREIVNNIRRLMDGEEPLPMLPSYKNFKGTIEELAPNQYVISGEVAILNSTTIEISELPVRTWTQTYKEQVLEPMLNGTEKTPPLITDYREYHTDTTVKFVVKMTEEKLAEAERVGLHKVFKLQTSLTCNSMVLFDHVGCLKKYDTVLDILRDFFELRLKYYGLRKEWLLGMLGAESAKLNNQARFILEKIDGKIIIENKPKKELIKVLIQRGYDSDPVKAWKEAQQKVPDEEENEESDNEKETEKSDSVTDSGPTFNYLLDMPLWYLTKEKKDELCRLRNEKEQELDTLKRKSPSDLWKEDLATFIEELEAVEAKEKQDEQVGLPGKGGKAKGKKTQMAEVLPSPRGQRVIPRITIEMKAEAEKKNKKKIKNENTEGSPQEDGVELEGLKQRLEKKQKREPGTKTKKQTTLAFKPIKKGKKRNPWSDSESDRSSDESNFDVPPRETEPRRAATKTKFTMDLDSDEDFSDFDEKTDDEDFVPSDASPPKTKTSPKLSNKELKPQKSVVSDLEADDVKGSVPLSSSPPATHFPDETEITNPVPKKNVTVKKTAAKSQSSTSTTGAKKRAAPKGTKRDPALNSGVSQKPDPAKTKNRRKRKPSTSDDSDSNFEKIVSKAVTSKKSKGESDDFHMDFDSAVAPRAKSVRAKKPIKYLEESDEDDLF

SMILES	Activity [1]	IC50 [2]	topoisomerase 1 inhibition (active/inactive) [11]	inhibition call (active/not active) [12]	inhibition [13]	topoisomerase 2 inhibition (active/not active) [14]	IC50 [3]	IC50 [4]	IC50 [5]	IC50 [6]	Ratio IC50 [7]	Ratio IC50 [8]	Ratio IC50 [9]	Ratio IC50 [10]
CN(C)CCCO/N=C1\c2ccccc2-c2nc3c(C(=O)O)cccc3nc21	inactive	> 10 µM	inactive	inactive			> 10 µM	> 10 µM	> 10 µM	15.1 µM				
O=C1c2ccccc2-c2nc3ccccc3nc21	inactive	> 10 µM					> 10 µM	> 10 µM	> 10 µM	85.3 µM				
O=C1c2ccccc2-c2nc3c(C(=O)NCCN4CCOCC4)cccc3nc21	inactive	> 10 µM	inactive	inactive			> 10 µM	> 10 µM	> 10 µM	88.6 µM				
O=C1c2ccccc2-c2nc3c(CN4CCC(N5CCCCC5)CC4)cccc3nc21	inactive	> 10 µM	inactive	inactive			> 10 µM	> 10 µM	> 10 µM	89.7 µM				
O=C1c2ccccc2-c2nc3c(CN4CCOCC4)cccc3nc21	inactive	> 10 µM	inactive	inactive			> 10 µM	> 10 µM	> 10 µM	95.7 µM				
O/N=C1\c2ccccc2-c2nc3ccccc3nc21	inactive	> 10 µM	inactive	inactive			> 10 µM	> 10 µM	> 10 µM	51.1 µM				
O=C1c2ccccc2-c2nc3c(C(=O)O)cccc3nc21	inactive	> 10 µM					> 10 µM	> 10 µM	> 10 µM	71.2 µM				
COc1ccc2c(c1)/C(=N\OCCN1CCCC1)c1c-2c(O)nc2ccccc12			Active	Active	Active	Active								
Cc1cccc2nc3c(nc12)-c1ccccc1C3=O	inactive	> 10 µM					> 10 µM	> 10 µM	> 10 µM	87.1 µM				
CN(C)Cc1cccc2nc3c(nc12)-c1ccccc1C3=O	inactive	> 10 µM	Active	inactive	inactive		> 10 µM	> 10 µM	> 10 µM	77.8 µM				
O=Cc1cccc2nc3c(nc12)-c1ccccc1C3=O	inactive	> 10 µM	inactive	inactive			> 10 µM	> 10 µM	> 10 µM	78.9 µM				
O=C1c2ccccc2-c2nc3c(CN4CCCCC4)cccc3nc21	inactive	> 10 µM	Active	inactive	inactive		> 10 µM	> 10 µM	> 10 µM	25.9 µM				

Now from value to compound, other results behind:

Activity [1]	IC50 [2]	topoisomerase 1 inhibition (active/inactive) [11]	inhibition call (active/not active) [12]	inhibition [13]	topoisomerase 2 inhibition (active/not active) [14]	SMILES	IC50 [3]	IC50 [4]	IC50 [5]	IC50 [6]	Ratio IC50 [7]	Ratio IC50 [8]	Ratio IC50 [9]	Ratio IC50 [10]
inactive	10.8 µM	inactive	inactive			O/N=C\c1cccc2nc3c(nc12)-c1ccccc1/C3=N/O	8.13 µM	9.45 µM	8.61 µM	6.54 µM	0.61	0.8	0.69	0.76
inactive	> 10 µM	Active	inactive	inactive		O=C1c2ccccc2-c2nc3c(CN4CCCC4)cccc3nc21	> 10 µM	> 10 µM	6.98 µM	9.8 µM				1.4
inactive	7.01 µM	Active	Active	Active	inactive	CN(C)CCCO/N=C1\c2ccccc2-c2nc3ccccc3nc21.Cl	7.19 µM	8.63 µM	5.38 µM	19.9 µM	2.83	2.76	2.3	3.69
inactive	7.03 µM	Active	Active	Active	Active	CN(C)CCCO/N=C/c1cccc2nc3c(nc12)-c1ccccc1/C3=N\OCCCN(C)C.Cl	5.1 µM	6.27 µM	7.19 µM	6.56 µM	0.93	1.29	1.05	0.91
Active	1.01 µM	Active	Active	Active	Active	C(=N\OCCN1CCCC1)/c1cccc2nc3c(nc12)-c1ccccc1/C3=N\OCCN1CCCC1.Cl	6.02 µM	5.17 µM	0.78 µM	0.91 µM	0.9	0.15	0.18	1.17
Active	0.68 µM	Active	Active	Active	inactive	CN(C)CCCO/N=C1\c2ccccc2-c2nc3c(CN4CCCC4)cccc3nc21.Cl	0.92 µM	0.78 µM	0.32 µM	0.9 µM	1.32	0.98	1.15	2.81
	< 0.1 µM					CC[C@@]1(O)C(=O)OCc2c1cc1n(c2=O)Cc2cc3c(CN(C)C)c(O)ccc3nc2-1 [TOPOTECAN]		9.35 µM		4.25 µM	>42.5	0.71	0.45	0.49
Active	0.45 µM	Active	Active	Active	Active	CN(C)CCCO/N=C1\c2ccccc2-c2nc3c(C(=O)NCCN4CCCC4)cccc3nc21.Cl	5.69 µM	0.68 µM	0.82 µM	7.89 µM	17.53	1.39	11.6	9.62
